E coli WT exp: E. coli BW25113 growth inhibition, expanded screen; AID 710; growth inhibition, % at 100 µM; 0.15% of 98,000 active; OD600 absorbance;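 active = growth inhibition above about 50% at one test dose, limit read from the data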;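 also: growth measured after 20 h incubation at 37 °C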
PLAP activator: activates human placental alkaline phosphatase; purified PLAP enzyme, luminescent substrate read-out; active compounds read high; 1.2% of 96,000 active; P05187; activation fold at 20 µM; in the data active = activation fold above about 2
Ecoli tolC: growth inhibitors of E. coli BW25113 tolC mutant | growth inhibition, % at 10 µM (by protocol) | OD615 | 2.2% of 65,000 active;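 active = growth inhibition at or above a cutoff equal to the mean over every tested compound plus 3 SD, cut at about 60% in these data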;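 also: growth measured after 20 h incubation at 37 °C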
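Test system: tolC-deleted E. coli BW25113 | Medium: LB with kanamycin 50 µg/mL | Compound dosing: Single concentration, 10 µM final per compound | Schedule: 37 °C, 20 h exposure | Measured by: OD at 615 nm | Evaluation: Percent growth inhibition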
PostGolgi ctrl: yeast control strain growth, post-Golgi counter-screen; efflux-deficient yeast background strain, growth absorbance A615, 16 h; inhibition, % at 10 µM; 5% of 98,000 active
HePTP inhibitor: inhibitors of human HePTP phosphatase | recombinant HePTP phosphatase activity, OD absorbance | inhibition, % at 20 µM | 0.64% of 110,000 active; in the data active = inhibition above about 50%;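 also: plate controls were vehicle for no effect and reference inhibitor for full effect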
Target sequence (P35236 whole entry, looked up): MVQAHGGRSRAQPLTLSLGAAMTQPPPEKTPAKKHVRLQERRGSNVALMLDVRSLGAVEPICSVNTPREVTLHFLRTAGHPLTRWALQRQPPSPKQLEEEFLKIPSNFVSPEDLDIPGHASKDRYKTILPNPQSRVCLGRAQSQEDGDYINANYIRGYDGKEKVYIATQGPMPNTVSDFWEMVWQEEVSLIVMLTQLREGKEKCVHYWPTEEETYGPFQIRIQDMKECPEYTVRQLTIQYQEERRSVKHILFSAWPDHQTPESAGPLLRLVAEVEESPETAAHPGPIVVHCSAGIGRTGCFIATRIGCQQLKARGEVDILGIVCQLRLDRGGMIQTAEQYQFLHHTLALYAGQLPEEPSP
PostGolgi yeast: growth inhibition of a yeast mutant, post-Golgi transport screen; post-Golgi transport phenotypic cell assay; AID 739; 0.9% of 98,000 active; inhibition, % at 10 µM;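 also: yeast cells grown in 1536-well plates; yeast grown about 18 h at 30C before absorbance read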
Active calls of the source: *; / = no result given. Only some compounds are listed: those with a hit (about 5.4% of all), similar ones and a draw of the others. Rule as the data show it, unless noted: active = inhibition above about 30%; inactive = the rest.

SMILES	E coli WT exp	PLAP activator	Ecoli tolC	PostGolgi ctrl	HePTP inhibitor	PostGolgi yeast
c1ccc(-c2nnc(N3CCOCC3)nc2-c2ccccc2)cc1	4	0.9	15	54*	1	0
CC1CCN(c2c(NCC3CCC(C(=O)N4CCCC(C)C4)CC3)c(=O)c2=O)CC1 (stereo not drawn)	4	1.6	/	8	/	0
Cn1c(N)c(C(=O)c2cc(-c3ccccn3)nc3ccccc23)c(=O)[nH]c1=O	2	2*	-12	-12	7	10
CCOC(=O)N1CCN(S(=O)(=O)c2cc(OCC)ccc2OCC)CC1	5	1.4	25	11	-4	10
N#CC(c1ccc(Cl)cc1)c1ccc2c(C(F)(F)F)cc(C(F)(F)F)nc2n1 (stereo not drawn)	-7	1.2	/	91*	/	82*
CCCC(=O)Nc1ccc2c(c1)nc(CN1CCCC1)n2C	5	0.8	/	-4	/	7
Cc1ccc(-c2csc3ncnc(SCC(=O)NCc4ccc5c(c4)OCO5)c23)cc1	-9	0.7	/	43*	/	4
O=C(CCCOc1ccc(Cl)cc1Cl)N1CCCc2ccccc21	0	1.3	/	48*	-7	-7
Cn1c(C(=O)N2CCN(c3ccccc3F)CC2)cc2c(=O)n(C)c3ccccc3c21	/	/	-6	/	7	/
COc1cc2c(cc1NS(=O)(=O)c1ccc([N+](=O)[O-])cc1)oc1ccccc12	/	/	/	/	-1	/
Cc1ccccc1CN(c1ccc(C(=O)Nc2cccnc2)cc1)S(C)(=O)=O	3	2.2*	/	6	/	-6
O=C(NCC(=O)N(Cc1ccccc1)C(C(=O)NC1CCCC1)c1ccco1)c1ccco1 (stereo not drawn)	-8	1.3	-4	3	2	-1
Oc1c(C(c2cccs2)N2CCN(c3ccccc3)CC2)ccc2cccnc12 (stereo not drawn)	26	1.6	/	2	/	11
Nc1nc(-c2ccccc2)c(N)c(-c2ccccc2)n1	/	/	/	/	-6	/
O=S(=O)(c1ccc(Br)cc1)N1CCCC1c1nc2ccccc2s1 (stereo not drawn)	-15	/	/	40*	/	-7
Cc1sc2nc(C(C)C)nc(SCC(=O)N3CCN(C(=O)c4ccco4)CC3)c2c1C	-4	1.4	32	41*	-5	2
O=C(CSc1nc2ccccc2o1)Nc1cc(C(F)(F)F)ccc1N1CCOCC1	-2	0.9	/	34*	/	-7
CCn1cnc2sc(C(=O)N3CCN(Cc4ccc5c(c4)OCO5)CC3)c(C)c2c1=O	-3	1.2	-9	15	2	0
CCOC(=O)c1ccccc1NC(=O)CSc1nnc(COc2ccccc2C)n1C	-4	1.5	49	38*	8	2
Cc1ccc(-c2noc(-c3ccc(Cl)cc3Cl)n2)cc1	/	/	/	/	-1	/
COc1cccc(/C=N/NC(=O)C(=O)NCc2ccccn2)c1O	/	/	/	/	5	/
Cc1ccccc1SCc1noc(C(=O)NC(C)C)c1C(=O)O	1	1	/	-7	/	7
CCOc1ccc(C(=O)Nc2ccc3oc(-c4ccncc4)nc3c2)cc1Cl	/	/	/	/	98*	/
COc1ccc(C(=O)Nc2ccc(S(=O)(=O)N3CCCC3)cc2)c(OC)c1	-1	0.8	/	0	/	10
CCn1c(SCC(=O)OC2CCCCC2)nc2ccccc2c1=O	12	1.2	72*	14	6	-6
SMILES	E coli WT exp	PLAP activator	Ecoli tolC	PostGolgi ctrl	HePTP inhibitor	PostGolgi yeast
Cc1ccc(S(=O)(=O)NC(c2ccccc2)C(C)C(=O)n2nc(C)cc2C)cc1 (stereo not drawn)	-6	1.1	/	9	/	-5
O=c1[nH]nc(Cc2ccc(Cl)cc2Cl)c2ccccc12	-10	1.1	/	47*	/	18
Oc1c(C(c2ccccc2)N2CCc3ccccc3C2)sc2ncnn12 (stereo not drawn)	4	/	-2	1	9	-1
O=C(Cc1ccccc1)Nc1c2c(nn1-c1cccc(Cl)c1)CS(=O)(=O)C2	-4	0.9	2	17	7	3
Cc1ccc2c(c1)n([O-])c1c([n+]2=O)CCCC1	2	0.9	/	5	/	0
Cc1ccccc1Cn1c(-c2cncs2)nc2ccccc21	-5	0.9	30	35*	0	24
O=C(CC(=O)Nc1cccc(C(F)(F)F)c1)Nc1cccc(C(F)(F)F)c1	/	/	/	/	99*	/
Cc1nc(NC(=O)CN2CCOCC2)sc1-c1ccccc1	3	1.1	5	-15	-9	-4
COc1cccc(NC(=O)NCCCN2CCN(c3ccc(F)cc3)CC2)c1	14	1.1	1	2	8	9
Cc1ccccc1Cn1nnc(C(=O)Nc2cccc(C)c2C)c1N	-2	0.9	27	26	1	1
CC1CCCN(c2ncnc3c2cnn3-c2ccccc2)C1 (stereo not drawn)	/	/	59	/	5	/
CCC(C)[C@@H](NC(=O)OC(C)(C)C)c1nnc(S(=O)(=O)Cc2cccc(C)c2)o1 (stereo partly drawn)	4	1.4	-7	52*	-6	15
O=C(CN1CCN(c2ccccn2)CC1)Nc1ccc(Oc2ccccc2)cc1	-3	1.1	30	2	11	58*
COC(=O)c1c(NC(=O)c2c(F)cccc2F)sc2c1CCC(C(C)(C)C)C2 (stereo not drawn)	/	/	/	/	4	/
COc1ccccc1NC(=O)COc1cc(C)nc(C(C)C)n1	-11	0.9	/	38*	/	10
CC1=NN(C(=O)c2ccc(Cn3nc(C)cc3C)o2)C(O)(C(F)(F)F)C1 (stereo not drawn)	6	2.2*	/	-2	/	7
O=C(N/N=C\c1ccccn1)C1COc2cc3ccccc3cc2O1 (stereo not drawn)	-8	2*	/	0	/	-4
Cc1cccc(OCC(=O)N2CCN(c3ccc([N+](=O)[O-])cc3)CC2)c1	/	/	/	/	-5	/
Cc1cc(N/C=C/C(=O)c2cccc3ccccc23)no1	-5	0.9	16	23	-4	-8
Cc1cccc(N2C(N)=C(C#N)C(C#N)(C#N)C2c2ccccc2)c1 (stereo not drawn)	8	0.9	100*	25	1	1
COc1ccc(-c2nc(C)c(C(C)=O)n2O)cc1OC	2	1.1	10	13	-4	-1
O=C(CCC1CCCCC1)Nc1ccncc1	/	/	/	/	-6	/
CCCNC(=O)NC(=O)CSc1nnc(-c2ccncc2)n1CC	0	1.4	-7	-2	8	1
N#Cc1nc(COc2ccccc2)oc1NCCN1CCOCC1	9	0.9	-13	11	6	1
O=C(N/N=C/c1ccc(Cl)cc1Cl)c1cc(O)cc(O)c1	/	/	/	/	-5	/
SMILES	E coli WT exp	PLAP activator	Ecoli tolC	PostGolgi ctrl	HePTP inhibitor	PostGolgi yeast
CCCCNC(=O)Cn1c2c(c(-c3ccccc3Cl)cc1=O)CCC2	2	1.5	/	0	/	7
CC(C)Cn1c(-c2ccccc2F)n[nH]c1=S	9	1.8	6	33*	1	8
CN(C)c1ccc(C(=O)c2ccc(N(C)C)c(N)c2)cc1N	-8	1.1	6	3	2	8
C/C=C(\C)CN1CCN(c2cc(C)ccc2C)CC1	2	1.5	-9	6	8	-9
Cc1c(NS(=O)(=O)c2cccc(C(=O)NCc3ccc(Cl)cc3)c2)c(=O)n(-c2ccccc2)n1C	-2	1.3	/	31*	/	10
Cc1cc(C)nc(NC(=O)CSc2nc3ccccc3s2)n1	-4	0.8	/	3	/	-6
COc1ccc(OC)c(N(CC(=O)Nc2cccnc2)S(=O)(=O)c2ccccc2)c1	-7	2.2*	/	8	/	3
O=C(NCCN1CCN(c2ccccc2)CC1)c1cccn2c(=O)c3cc(Cl)ccc3nc12	3	1.6	14	68*	-3	7
CCN(c1ccccc1)S(=O)(=O)c1ccc(C(=O)Nc2nnc(COC)o2)cc1	11	1.5	95*	8	-5	-3
